Data published in ChEMBL document CHEMBL4422632, “Design of Novel Inhibitors of Human Thymidine Phosphorylase: Synthesis, Enzyme Inhibition, in Vitro Toxicity, and Impact on Human Glioblastoma Cancer” (J Med Chem, 2019).
Active and inactive are the calls of the source. No cut-off for these calls is given here.

Columns and labels:
[1] = Cytotoxicity against human HepG2 cells assessed as cell viability at 25 uM after 72 hrs by neutral red uptake-based assay relative to control; conditions: read-out: Activity
Method in brief: (§1)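 Cells grown in DMEM with 10% FBS at 37 °C, 5% CO₂; seeded 2 x 10³ cells/well, adhered 24 h, then exposed 72 h. MTT: 1 mg/mL for 3 h, formazan in DMSO, absorbance 595 nm. NRU: neutral red 25 µg/mL in serum-free medium for 3 h, desorbed in ethanol:acetic acid:water. Viability as % of untreated control; mean ± SEM of three to five independent experiments in triplicate.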

[2] = Cytotoxicity against human HepG2 cells assessed as cell viability at 50 uM after 72 hrs by neutral red uptake-based assay relative to control; conditions: read-out: Activity; method in brief: as §1
[3] = Cytotoxicity against human HepG2 cells assessed as cell viability at 100 uM after 72 hrs by neutral red uptake-based assay relative to control; conditions: read-out: Activity; method in brief: as §1
[4] = Cytotoxicity against human HepG2 cells assessed as cell viability at 500 uM after 72 hrs by neutral red uptake-based assay relative to control; conditions: read-out: Activity; method in brief: as §1
[5] = Cytotoxicity against human HepG2 cells assessed as cell viability at 1000 uM after 72 hrs by neutral red uptake-based assay relative to control; conditions: read-out: Activity; method in brief: as §1
[6] = Cytotoxicity against African green monkey Vero cells assessed as cell viability at 25 uM after 72 hrs by MTT assay relative to control; type: cell-based; conditions: chlorocebus sabaeus, read-out: Activity; method in brief: as §1
[7] = Cytotoxicity against African green monkey Vero cells assessed as cell viability at 100 uM after 72 hrs by MTT assay relative to control; type: cell-based; conditions: chlorocebus sabaeus, read-out: Activity; method in brief: as §1
[8] = Cytotoxicity against African green monkey Vero cells assessed as cell viability at 250 uM after 72 hrs by MTT assay relative to control; type: cell-based; conditions: chlorocebus sabaeus, read-out: Activity; method in brief: as §1
[9] = Cytotoxicity against African green monkey Vero cells assessed as cell viability at 500 uM after 72 hrs by MTT assay relative to control; type: cell-based; conditions: chlorocebus sabaeus, read-out: Activity; method in brief: as §1
[10] = Cytotoxicity against African green monkey Vero cells assessed as cell viability at 1000 uM after 72 hrs by MTT assay relative to control; type: cell-based; conditions: chlorocebus sabaeus, read-out: Activity; method in brief: as §1
[11] = Cytotoxicity against human HaCaT cells assessed as cell viability at 100 uM after 72 hrs by MTT assay relative to control; type: cell-based; conditions: read-out: Activity; method in brief: as §1
[12] = Cytotoxicity against human HaCaT cells assessed as cell viability at 1000 uM after 72 hrs by MTT assay relative to control; type: cell-based; conditions: read-out: Activity; method in brief: as §1
[13] = Cytotoxicity against human HaCaT cells assessed as cell viability at 100 uM after 72 hrs by neutral red uptake-based assay relative to control; conditions: read-out: Activity; method in brief: as §1
[14] = Cytotoxicity against human HaCaT cells assessed as cell viability at 250 uM after 72 hrs by neutral red uptake-based assay relative to control; conditions: read-out: Activity; method in brief: as §1
[15] = Cytotoxicity against human HaCaT cells assessed as cell viability at 1000 uM after 72 hrs by neutral red uptake-based assay relative to control; conditions: read-out: Activity; method in brief: as §1
[16] = Cytotoxicity against mouse RAW264.7 cells assessed as cell viability at 50 uM after 72 hrs by MTT assay relative to control; type: cell-based; conditions: read-out: Activity
Method in brief: (§2)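 Cells kept in DMEM with 10% heat-inactivated FBS, 1% penicillin-streptomycin and 0.1% fungizone at 37 °C, 5% CO₂. U-87 MG seeded at 2 x 10^3 cells/well, RAW 264.7 at 5 x 10^2, adhered 24 h, then exposed 72 h. MTT: 1 mg/mL for 3 h, formazan in DMSO, A595. NRU: 25 μg/mL dye, 3 h, ethanol:acetic acid:water desorb. Untreated wells = 100%; three to five independent experiments in triplicate.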

[17] = Cytotoxicity against mouse RAW264.7 cells assessed as cell viability at 50 uM after 72 hrs by neutral red uptake-based assay relative to control; conditions: read-out: Activity; method in brief: as §2
[18] = Cytotoxicity against human U87MG cells assessed as cell viability at 25 uM after 72 hrs by MTT assay relative to control; type: cell-based, U-87MG ATCC; conditions: read-out: Activity; method in brief: as §2
[19] = Cytotoxicity against human U87MG cells assessed as cell viability at 500 uM after 72 hrs by MTT assay relative to control; type: cell-based, U-87MG ATCC; conditions: read-out: Activity; method in brief: as §2
[20] = Cytotoxicity against human U87MG cells assessed as cell viability at 25 uM after 72 hrs by neutral red uptake-based assay relative to control; set-up: species or system U-87MG ATCC; conditions: read-out: Activity; method in brief: as §2
[21] = Cytotoxicity against human U87MG cells assessed as cell viability at 100 uM after 72 hrs by neutral red uptake-based assay relative to control; set-up: species or system U-87MG ATCC; conditions: read-out: Activity; method in brief: as §1
Cytochrome P450 2C9 = Cytochrome P450 2C9 (Homo sapiens, UniProt P11712); assay: Inhibition of CYP2C9 in human liver microsomes by HPLC-MS/MS analysis; type: ADME
Cytochrome P450 2C19 = Cytochrome P450 2C19 (Homo sapiens, UniProt P33261); assay: Inhibition of CYP2C19 in human liver microsomes by HPLC-MS/MS analysis; type: ADME
Cytochrome P450 2D6 = Cytochrome P450 2D6 (Homo sapiens, UniProt P10635); assay: Inhibition of CYP2D6 in human liver microsomes by HPLC-MS/MS analysis; type: ADME
[22] = Intrinsic clearance in human liver S9 fraction at 2 uM up to 30 mins in presence of NADPH by HPLC-MS/MS analysis; type: ADME, subcellular; conditions: read-out: CLH
[23] = Half life in human liver S9 fraction at 2 uM up to 30 mins in presence of NADPH by HPLC-MS/MS analysis; type: ADME, subcellular
[24] = AUCM (0 to infinity) in CF1 mouse at 50 mg/kg, ip by non-compartmental analysis; type: ADME, organism-based; conditions: in vivo
[25] = Toxicity in nude BALB/c mouse xenografted with human U87MG cells assessed as reduction in body weight at 50 mg/kg, […]; type: organism-based; conditions: in vivo, ip, 120 h
U-87 MG [26] = assay: Anti-angiogenic activity in tumor of human U87MG cells xenografted in nude BALB/c mouse assessed as reduction in VEGF staining at 50 mg/kg, ip administered for 14 days by immunohistochemistry; type: functional, organism-based; conditions: U-87MG ATCC
Method in brief: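 Male nude mice bearing subcutaneous right-flank xenografts of 5 x 10⁵ U-87 MG cells; dosing began at about 50 mm³ tumors, ip daily for 14 days. Tumors formalin-fixed, paraffin sections 3 µm; citrate pH 6 antigen retrieval at 95-98 °C; primary antibody overnight at 4 °C, HRP secondary, DAB. Positive area quantified by optical density at x200, 4 images per tumor; mean ± SEM, one-way ANOVA with Dunnett.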

U-87 MG [27] = assay: Anti-angiogenic activity in tumor of human U87MG cells xenografted in nude BALB/c mouse assessed as reduction in number of blood vessels at 50 mg/kg, ip administered for 14 days by hematoxylin and eosin-staining based light microscopy; type: functional, organism-based; conditions: U-87MG ATCC
Method in brief: (§3)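 U-87 MG flank xenografts (5 x 10⁵ cells) in male nude mice; ip treatment daily from about 50 mm³ for 14 days, with temozolomide at 50 mg/kg/day in the co-treatment arm. Vessel density counted on HE-stained 3 µm sections by hot-spot method, mean of four fields per tumor at x200, avoiding gross haemorrhage. One-way ANOVA/Dunnett.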

[28] = Toxicity in nude BALB/c mouse xenografted with human U87MG cells assessed as reduction in body weight at 50 mg/kg, […] co-treated with temozolamide; type: organism-based; conditions: in vivo, ip, 120 h
U-87 MG [29] = assay: Anti-angiogenic activity in tumor of human U87MG cells xenografted in nude BALB/c mouse assessed as reduction in number of blood vessels at 50 mg/kg, ip administered for 14 days by hematoxylin and eosin-staining based light microscopy co-treated with temozolamide; type: functional, organism-based; conditions: U-87MG ATCC; method in brief: as §3

Sequence of Cytochrome P450 2D6 (P10635 whole entry): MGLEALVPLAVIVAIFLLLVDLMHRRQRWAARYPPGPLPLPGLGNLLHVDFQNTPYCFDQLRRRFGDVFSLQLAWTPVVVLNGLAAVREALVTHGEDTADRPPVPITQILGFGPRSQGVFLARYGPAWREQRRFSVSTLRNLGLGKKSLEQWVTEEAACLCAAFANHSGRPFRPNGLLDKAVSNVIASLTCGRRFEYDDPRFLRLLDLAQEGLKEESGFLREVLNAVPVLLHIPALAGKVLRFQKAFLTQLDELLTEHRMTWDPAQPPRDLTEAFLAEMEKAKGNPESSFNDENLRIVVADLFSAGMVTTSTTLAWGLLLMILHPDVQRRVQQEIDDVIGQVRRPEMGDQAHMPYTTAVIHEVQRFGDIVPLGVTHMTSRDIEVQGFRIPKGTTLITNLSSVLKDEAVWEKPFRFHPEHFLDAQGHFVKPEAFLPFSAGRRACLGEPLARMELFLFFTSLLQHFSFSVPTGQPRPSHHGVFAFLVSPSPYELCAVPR
Sequence of Cytochrome P450 2C9 (P11712 whole entry): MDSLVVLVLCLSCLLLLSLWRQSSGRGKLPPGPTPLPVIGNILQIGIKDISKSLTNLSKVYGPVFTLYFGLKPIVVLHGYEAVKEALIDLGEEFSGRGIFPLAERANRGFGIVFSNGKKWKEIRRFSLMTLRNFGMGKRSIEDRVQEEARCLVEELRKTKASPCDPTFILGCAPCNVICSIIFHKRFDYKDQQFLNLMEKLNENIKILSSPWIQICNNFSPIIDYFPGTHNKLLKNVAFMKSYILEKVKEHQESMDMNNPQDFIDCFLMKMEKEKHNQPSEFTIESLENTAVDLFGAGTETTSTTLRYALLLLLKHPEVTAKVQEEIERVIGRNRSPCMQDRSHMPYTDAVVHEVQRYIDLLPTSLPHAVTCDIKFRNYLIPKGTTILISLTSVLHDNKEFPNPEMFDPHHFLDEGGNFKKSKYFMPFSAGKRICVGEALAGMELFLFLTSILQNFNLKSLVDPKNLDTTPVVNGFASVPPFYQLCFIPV
Sequence of Cytochrome P450 2C19 (P33261 whole entry): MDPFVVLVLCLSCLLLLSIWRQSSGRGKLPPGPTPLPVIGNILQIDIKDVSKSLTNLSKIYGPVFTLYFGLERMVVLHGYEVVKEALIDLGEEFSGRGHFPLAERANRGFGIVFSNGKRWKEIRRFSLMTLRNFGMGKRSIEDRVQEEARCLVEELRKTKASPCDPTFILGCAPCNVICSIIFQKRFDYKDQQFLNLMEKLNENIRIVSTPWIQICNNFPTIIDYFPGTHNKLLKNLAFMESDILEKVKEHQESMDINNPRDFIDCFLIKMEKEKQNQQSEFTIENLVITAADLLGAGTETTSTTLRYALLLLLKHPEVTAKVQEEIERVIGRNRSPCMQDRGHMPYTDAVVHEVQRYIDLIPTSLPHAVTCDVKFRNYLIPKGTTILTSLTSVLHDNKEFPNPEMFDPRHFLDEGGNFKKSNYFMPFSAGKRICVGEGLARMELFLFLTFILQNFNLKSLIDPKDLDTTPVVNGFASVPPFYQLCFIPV

Structure (SMILES): O=c1[nH]c(CNC(CO)CO)c(I)c(=O)[nH]1
- viability at 72 h, 25 µM [1]: 102%
- viability at 72 h, 50 µM [2]: 103%
- viability at 72 h, 100 µM [3]: 102%
- viability at 72 h, 500 µM [4]: 96%
- viability at 72 h, 1000 µM [5]: 81%
- viability at 72 h, 25 µM [6]: 101%
- viability at 72 h, 100 µM [7]: 96%
- viability at 72 h, 250 µM [8]: 95%
- viability at 72 h, 500 µM [9]: 84%
- viability at 72 h, 1000 µM [10]: 75%
- viability at 72 h, 100 µM [11]: 98%
- viability at 72 h, 1000 µM [12]: 81%
- viability at 72 h, 100 µM [13]: 104%
- viability at 72 h, 250 µM [14]: 100%
- viability at 72 h, 1000 µM [15]: 75%
- viability at 72 h, 50 µM [16]: 99%
- viability at 72 h, 50 µM [17]: 102%
- viability at 72 h, 25 µM [18]: 101%
- viability at 72 h, 500 µM [19]: 89%
- viability at 72 h, 25 µM [20]: 99%
- viability at 72 h, 100 µM [21]: 104%
- IC50 (Cytochrome P450 2C9): > 100 µM
- IC50 (Cytochrome P450 2C19): > 100 µM
- IC50 (Cytochrome P450 2D6): > 100 µM
- CLint scaled at 2 µM [22]: 13 mL/min/kg
- half-life at 2 µM [23]: 28.1 min
- AUMC [24]: 7.6 µg·h²/mL
- Activity [25]: Non-Toxic
- Activity (U-87 MG [26]): Active
- Activity (U-87 MG [27]): Active
- Activity [28]: Non-Toxic
- Activity (U-87 MG [29]): Active
